Results: ChEMBL document CHEMBL1151683, “Design, synthesis and antitumor evaluation of novel thalidomide dithiocarbamate and dithioate analogs against Ehrlich ascites carcinoma-induced solid tumor in Swiss albino mice” (Bioorg Med Chem, 2008)

What was measured:
Ehrlich [1] = assay: Cytotoxicity against mouse Ehrlich ascites carcinoma cells assessed as cell death at 10 uL after 24 hrs by trypan blue exclusion assay
Ehrlich [2] = assay: Cytotoxicity against mouse Ehrlich ascites carcinoma cells assessed as viable cells at 20 uL after 24 hrs by trypan blue exclusion assay; format: functional
Method in brief: (§1)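 EAC cells maintained by i.p. passage in female Swiss albino mice. Cells aspirated from peritoneum, washed in HBSS and centrifuged at 1500 rpm for 15 min; 0.2 mL of diluted suspension plated. Compounds from 10 mmol stock in DMSO/H₂O (0.7:0.3) were added in triplicate and incubated 24 h at 37 °C, 5% CO₂. Viability by trypan blue exclusion; cytotoxicity calculated against control EAC cells.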

Ehrlich [3] = assay: Cytotoxicity against mouse Ehrlich ascites carcinoma cells assessed as viable cells at 30 uL after 24 hrs by trypan blue exclusion assay; format: functional
Method in brief: as §1

Mus musculus [4] = assay: Toxicity in Swiss albino mouse bearing mouse Ehrlich ascites carcinoma cells assessed as hepatocyte necrosis treated after 7 days post-tumor implantation at 1.25 mM/kg, sc for 5 days by histopathological analysis; format: organism-based; conditions: in vivo, 1250 µM
Method in brief: (§2)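 Liver specimens from the treated tumour-bearing mice were paraffin-embedded and cut as 5 µm sections. Sections were H&E-stained and graded for severity of hepatocyte degeneration and necrosis, with 0 meaning no degeneration or necrosis.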

Ehrlich [5] = assay: Antitumor activity against mouse Ehrlich ascites carcinoma cells implanted in Swiss albino mouse treated after 7 days post-tumor implantation at 1.25 mM/kg, sc for 5 days relative to control; format: functional
Method in brief: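 Female Swiss albino mice (n = 8 per group) received 0.2 mL EAC cells (2 × 10⁶ cells/mL) s.c. between the thighs of the lower limb. From day 7, compounds were given at 1.25 mM/kg s.c. daily for 5 consecutive days. […] control group received DMSO/H₂O. Mice were sacrificed and tumour volume change assessed on day 12 post-implantation.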

Mus musculus [6] = assay: Decrease in lipid peroxidation in mouse Ehrlich ascites carcinoma cells implanted in Swiss albino mouse assessed as malondialdehyde per gram of tissue treated after 7 days post-tumor implantation at 1.25 mM/kg, sc for 5 days; format: functional
Method in brief: (§3)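 Livers from tumour-bearing mice were excised and rinsed in ice-cold saline, then in cold 0.15 mol/L Tris–HCl pH 7.4. They were blotted dry, weighed and homogenised at 10% w/v. Lipid peroxidation was expressed as nmol MDA/g tissue, catalase as kU/mg tissue and SOD as U/g tissue.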

Ehrlich [7] = assay: Antitumor activity against mouse Ehrlich ascites carcinoma cells implanted in Swiss albino mouse assessed as tumor necrosis treated after 7 days post-tumor implantation at 1.25 mM/kg, sc for 5 days by histopathological analysis relative to control; format: functional
Method in brief: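 Necrosis scored on H&E-stained 5 µm paraffin sections of excised solid tumour. Severity and percentage necrosis were graded, and an H score was calculated.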

Ehrlich [8] = assay: Antitumor activity against mouse Ehrlich ascites carcinoma cells implanted in Swiss albino mouse assessed as tumor apoptotic index treated after 7 days post-tumor implantation at 1.25 mM/kg, sc for 5 days by histopathological analysis; format: functional
Method in brief: (§4)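 H&E-stained 5 µm paraffin sections of solid tumour. Mitotic cells counted in 10 random fields (at least 1000 tumour cells) at 400×. Apoptotic bodies counted in 10 random fields at the same magnification. MI and AI given as percentage of total intact tumour cells.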

Mus musculus [9] = assay: Increase in catalase activity per milligram of tissue in mouse Ehrlich ascites carcinoma cells implanted in Swiss albino mouse treated after 7 days post-tumor implantation at 1.25 mM/kg, sc for 5 days; format: functional
Method in brief: as §3

Mus musculus [10] = assay: Increase in SOD activity per gram of tissue in mouse Ehrlich ascites carcinoma cells implanted in Swiss albino mouse treated after 7 days post-tumor implantation at 1.25 mM/kg, sc for 5 days; format: functional
Method in brief: as §3

Mus musculus [11] = assay: Toxicity in Swiss albino mouse bearing mouse Ehrlich ascites carcinoma cells assessed as hepatocyte degeneration treated after 7 days post-tumor implantation at 1.25 mM/kg, sc for 5 days by histopathological analysis; format: organism-based; conditions: in vivo, 1250 µM
Method in brief: as §2

Ehrlich [12] = assay: Antitumor activity against mouse Ehrlich ascites carcinoma cells implanted in Swiss albino mouse assessed as tumor mitotic index treated after 7 days post-tumor implantation at 1.25 mM/kg, sc for 5 days by histopathological analysis; format: functional
Method in brief: as §4

Ehrlich [13] = assay: Induction of apoptosis in mouse Ehrlich ascites carcinoma cells implanted in Swiss albino mouse assessed as increase in Fas-L expression treated after 7 days post-tumor implantation at 1.25 mM/kg, sc for 5 days by immunohistochemical analysis; format: functional
Method in brief: (§5)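 Solid tumours from EAC-bearing female Swiss albino mice; formalin-fixed, paraffin-embedded 5 µm sections. Microwave antigen retrieval (20 min, 10 mmol citrate, pH 6.0) after peroxidase block; primary antibody overnight at room temperature, labelled streptavidin–biotin HRP detection, DAB chromogen, Mayer's hematoxylin counterstain. Immunoreactivity scored blind by light microscopy as intensity, % positive cells and H score.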

Mus musculus [14] = assay: Toxicity in Swiss albino mouse bearing mouse Ehrlich ascites carcinoma cells assessed as focal degeneration of hepatocytes treated after 7 days post-tumor implantation at 1.25 mM/kg, sc for 5 days by histopathological analysis; format: organism-based; conditions: in vivo
Method in brief: as §2

Mus musculus [15] = assay: Toxicity in Swiss albino mouse bearing mouse Ehrlich ascites carcinoma cells assessed as multifocal degeneration of hepatocytes treated after 7 days post-tumor implantation at 1.25 mM/kg, sc for 5 days by histopathological analysis; format: organism-based; conditions: in vivo, 1250 µM
Method in brief: as §2

Ehrlich [16] = assay: Antiproliferative activity against mouse Ehrlich ascites carcinoma cells implanted in Swiss albino mouse assessed as inhibition of Ki67 protein expression treated after 7 days post-tumor implantation at 1.25 mM/kg, sc for 5 days by immunohistochemical analysis; format: functional; design: scale not given: the % may be the effect or the level left
Method in brief: as §5

Mus musculus [17] = assay: Toxicity in Swiss albino mouse bearing mouse Ehrlich ascites carcinoma cells assessed as focal necrosis of hepatocytes treated after 7 days post-tumor implantation at 1.25 mM/kg, sc for 5 days by histopathological analysis; format: organism-based; conditions: in vivo, 1250 µM
Method in brief: as §2

Ehrlich [18] = assay: Antiangiogenic activity against mouse Ehrlich ascites carcinoma cells implanted in Swiss albino mouse assessed as inhibition of VEGF expression treated after 7 days post-tumor implantation at 1.25 mM/kg, sc for 5 days by immunohistochemical analysis; format: functional; design: scale not given: the % may be the effect or the level left
Method in brief: as §5

| SMILES | Activity (Ehrlich [1]) [%] | Activity (Ehrlich [2]) [%] | Activity (Ehrlich [3]) [%] | Activity (Mus musculus [4]) | inhibition (INH) (Ehrlich [5]) [%] | Activity (Mus musculus [6]) [nmol] | Activity (Ehrlich [7]) [%] | Activity (Ehrlich [8]) | Activity (Mus musculus [9]) [kU] | Activity (Mus musculus [10]) [U] | Activity (Mus musculus [11]) | Activity (Ehrlich [12]) | Activity (Ehrlich [13]) [%] | Activity (Mus musculus [14]) | Activity (Mus musculus [15]) | Activity (Ehrlich [16]) [%] | Activity (Mus musculus [17]) | Activity (Ehrlich [18]) [%] |
| --- | --- | --- | --- | --- | --- | --- | --- | --- | --- | --- | --- | --- | --- | --- | --- | --- | --- | --- |
| O=C1CCC(N2C(=O)c3ccccc3C2=O)C(=O)N1CSC(=S)NCc1ccccc1 (stereo not drawn) | 56.7 | 59 | 61.3 | – | – | – | – | – | – | – | – | – | – | – | – | – | – | – |
| CCCNC(=S)SCN1C(=O)CCC(N2C(=O)c3ccccc3C2=O)C1=O (stereo not drawn) | 10.6 | 75.5 | 88.6 | – | – | – | – | – | – | – | – | – | – | – | – | – | – | – |
| O=C1CCC(N2C(=O)c3ccccc3C2=O)C(=O)N1CSC(=S)N(CCO)CCO (stereo not drawn) | 20.6 | 30.6 | 87.8 | – | – | – | – | – | – | – | – | – | – | – | – | – | – | – |
| CSCN1C(=O)CCC(N2C(=O)c3ccccc3C2=O)C1=O (stereo not drawn) | 62.5 | 71.5 | 82.8 | Non-toxic | 90.6 | 289.6 | 49 | 0.002 | 6.7 | 139.8 | Non-toxic | 0.004 | 45 | – | – | – | – | – |
| O=C1CCC(N2C(=O)c3ccccc3C2=O)C(=O)N1CSC(=S)NCCc1ccccc1 (stereo not drawn) | 45 | 47.3 | 52 | – | – | – | – | – | – | – | – | – | – | – | – | – | – | – |
| O=C1CCC(N2C(=O)c3ccccc3C2=O)C(=O)N1CSC(=S)NCCN1CCNCC1 (stereo not drawn) | 45.5 | 60.6 | 68.8 | – | – | – | – | – | – | – | – | – | – | – | – | – | – | – |
| O=C1CCC(N2C(=O)c3ccccc3C2=O)C(=O)N1CSC(=S)NCCN1CCOCC1 (stereo not drawn) | 20.6 | 75.7 | 94.7 | – | – | – | – | – | – | – | – | – | – | – | – | – | – | – |
| CNC(=S)SCN1C(=O)CCC(N2C(=O)c3ccccc3C2=O)C1=O (stereo not drawn) | 76.5 | 80 | 85.7 | – | – | – | – | – | – | – | – | – | – | – | – | – | – | – |
| CCN(CC)C(=S)SCN1C(=O)CCC(N2C(=O)c3ccccc3C2=O)C1=O (stereo not drawn) | 10.2 | 20.7 | 90.6 | – | – | – | – | – | – | – | – | – | – | – | – | – | – | – |
| O=C1CCC(N2C(=O)c3ccccc3C2=O)C(=O)N1CSC(=S)NN1CCOCC1 (stereo not drawn) | 30.5 | 70.6 | 91.3 | – | – | – | – | – | – | – | – | – | – | – | – | – | – | – |
| CN1CCN(NC(=S)SCN2C(=O)CCC(N3C(=O)c4ccccc4C3=O)C2=O)CC1 (stereo not drawn) | 80.4 | 80.7 | 100 | Non-toxic | 98.9 | 248.4 | 61 | 0.005 | 8.2 | 162.2 | – | 0.002 | 60 | Active | – | – | – | – |
| O=C1CCC(N2C(=O)c3ccccc3C2=O)C(=O)N1CSC(=S)N1CCOCC1 (stereo not drawn) | 80 | 80.5 | 89.7 | – | – | – | – | – | – | – | – | – | – | – | – | – | – | – |
| O=C1CCC(N2C(=O)c3ccccc3C2=O)C(=O)N1CSC(=S)NC1CCCCC1 (stereo not drawn) | 20.6 | 60.8 | 95.2 | Non-toxic | 92.7 | 257.8 | 41 | 0.002 | 6.4 | 128.6 | – | 0.005 | 44 | Active | – | – | – | – |
| O=C1CCC(N2C(=O)c3ccccc3C2=O)C(=O)N1CSC(=S)NCCN1CCCCC1 (stereo not drawn) | 80.5 | 80.8 | 100 | Non-toxic | 99.6 | 247.6 | 100 | 0.004 | 7.2 | 145.8 | – | 0.004 | 55 | – | Active | – | – | – |
| O=C1CCC(N2C(=O)c3ccccc3C2=O)C(=O)N1CSC(=S)NNc1ccccc1 (stereo not drawn) | 80 | 81.6 | 92 | – | – | – | – | – | – | – | – | – | – | – | – | – | – | – |
| O=C1CCC(N2C(=O)c3ccccc3C2=O)C(=O)N1CSC(=S)N1CCCCC1 (stereo not drawn) | 10.3 | 80.4 | 95.3 | Non-toxic | 95.9 | 276.2 | 50 | 0.002 | 7.2 | 152.4 | – | 0.004 | 120 | Active | – | – | – | – |
| O=C1CCC(N2C(=O)c3ccccc3C2=O)C(=O)N1 (racemic) [THALIDOMIDE] | 20.5 | 20.5 | 56.4 | – | 80.6 | 330.2 | 44 | 0.003 | 5.8 | 108.4 | – | 0.006 | 66 | Active | – | 7.4 | Active | 8 |
